In ChEMBL document CHEMBL5325511, “Discovery of N-(4-(Aminomethyl)phenyl)-5-methylpyrimidin-2-amine Derivatives as Potent and Selective JAK2 Inhibitors” (ACS Med Chem Lett, 2023):

Experiments:
BaF3 [1] = test: Inhibition of JAK2/STAT signaling pathway in mouse BaF3 cells harbouring JAK2 V617F mutant assessed as reduction in JAK2 phosphorylation by Western blot analysis; type: cell-based; settings: dose 10-1000 nM
Method in brief: (§1)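 Ba/F3 JAK2V617F cells treated with compound at increasing concentrations. Phosphorylation levels of JAK2, STAT3, STAT5 and AKT assessed by Western blot.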

[2] = molecular target: T1, Tyrosine-protein kinase JAK3 (Homo sapiens, UniProt P52333); test: Inhibition of JAK3 (unknown origin) in presence of Mg/ATP mixture by [gamma p33]-ATP based radiometric assay
T1 sequence (P52333 whole entry): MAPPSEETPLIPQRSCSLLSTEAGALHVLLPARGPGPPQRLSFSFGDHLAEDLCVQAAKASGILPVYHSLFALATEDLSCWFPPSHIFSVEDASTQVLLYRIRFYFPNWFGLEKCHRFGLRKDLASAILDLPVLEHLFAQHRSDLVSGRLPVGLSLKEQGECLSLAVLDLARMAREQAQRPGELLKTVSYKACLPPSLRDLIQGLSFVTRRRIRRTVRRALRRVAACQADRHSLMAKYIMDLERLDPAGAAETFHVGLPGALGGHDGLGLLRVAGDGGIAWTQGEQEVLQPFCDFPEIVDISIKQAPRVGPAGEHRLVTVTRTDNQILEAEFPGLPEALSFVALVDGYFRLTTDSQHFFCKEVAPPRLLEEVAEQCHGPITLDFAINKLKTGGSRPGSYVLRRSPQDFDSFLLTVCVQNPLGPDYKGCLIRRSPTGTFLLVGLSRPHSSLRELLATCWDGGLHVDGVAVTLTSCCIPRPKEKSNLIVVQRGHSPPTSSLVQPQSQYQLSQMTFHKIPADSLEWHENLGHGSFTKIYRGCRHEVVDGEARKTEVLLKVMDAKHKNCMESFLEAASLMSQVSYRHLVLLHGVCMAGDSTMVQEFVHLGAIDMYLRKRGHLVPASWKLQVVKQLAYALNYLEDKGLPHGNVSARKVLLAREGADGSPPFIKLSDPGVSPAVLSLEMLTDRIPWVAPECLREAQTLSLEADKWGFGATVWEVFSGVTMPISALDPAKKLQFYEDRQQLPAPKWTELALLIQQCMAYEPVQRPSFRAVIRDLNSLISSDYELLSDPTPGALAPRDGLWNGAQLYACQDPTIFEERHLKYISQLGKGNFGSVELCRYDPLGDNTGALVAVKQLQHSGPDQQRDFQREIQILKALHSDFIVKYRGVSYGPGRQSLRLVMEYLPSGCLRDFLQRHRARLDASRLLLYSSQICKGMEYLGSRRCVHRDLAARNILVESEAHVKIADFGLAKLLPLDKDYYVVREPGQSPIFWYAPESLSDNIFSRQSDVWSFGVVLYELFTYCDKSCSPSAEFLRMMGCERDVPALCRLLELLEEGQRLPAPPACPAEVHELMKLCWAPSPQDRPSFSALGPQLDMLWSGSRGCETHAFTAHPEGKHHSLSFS

[3] = Cmax in Sprague-Dawley rat at 5 mg/kg, po measured upto 24 hrs by LC-MS/MS analysis; type: ADME, organism-based; design: dose 5 mg/kg, time < 24 hrs, route po; settings: in vivo, 24 h
Method in brief: (§2)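 Sprague–Dawley rats, n = 5, dosed at 5 mg/kg as a solution in 2% ethanol and 1% Tween 80, pH 5.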

[4] = molecular target: Non-receptor tyrosine-protein kinase TYK2 (Homo sapiens, UniProt P29597); test: Inhibition of TYK2 (unknown origin) in presence of Mg/ATP mixture by [gamma p33]-ATP based radiometric assay
[5] = molecular target: T2, Receptor-type tyrosine-protein kinase FLT3 (Homo sapiens, UniProt P36888); test: Inhibition of FLT3 in human MOLM-13 cells; type: cell-based
T2 sequence (P36888 whole entry): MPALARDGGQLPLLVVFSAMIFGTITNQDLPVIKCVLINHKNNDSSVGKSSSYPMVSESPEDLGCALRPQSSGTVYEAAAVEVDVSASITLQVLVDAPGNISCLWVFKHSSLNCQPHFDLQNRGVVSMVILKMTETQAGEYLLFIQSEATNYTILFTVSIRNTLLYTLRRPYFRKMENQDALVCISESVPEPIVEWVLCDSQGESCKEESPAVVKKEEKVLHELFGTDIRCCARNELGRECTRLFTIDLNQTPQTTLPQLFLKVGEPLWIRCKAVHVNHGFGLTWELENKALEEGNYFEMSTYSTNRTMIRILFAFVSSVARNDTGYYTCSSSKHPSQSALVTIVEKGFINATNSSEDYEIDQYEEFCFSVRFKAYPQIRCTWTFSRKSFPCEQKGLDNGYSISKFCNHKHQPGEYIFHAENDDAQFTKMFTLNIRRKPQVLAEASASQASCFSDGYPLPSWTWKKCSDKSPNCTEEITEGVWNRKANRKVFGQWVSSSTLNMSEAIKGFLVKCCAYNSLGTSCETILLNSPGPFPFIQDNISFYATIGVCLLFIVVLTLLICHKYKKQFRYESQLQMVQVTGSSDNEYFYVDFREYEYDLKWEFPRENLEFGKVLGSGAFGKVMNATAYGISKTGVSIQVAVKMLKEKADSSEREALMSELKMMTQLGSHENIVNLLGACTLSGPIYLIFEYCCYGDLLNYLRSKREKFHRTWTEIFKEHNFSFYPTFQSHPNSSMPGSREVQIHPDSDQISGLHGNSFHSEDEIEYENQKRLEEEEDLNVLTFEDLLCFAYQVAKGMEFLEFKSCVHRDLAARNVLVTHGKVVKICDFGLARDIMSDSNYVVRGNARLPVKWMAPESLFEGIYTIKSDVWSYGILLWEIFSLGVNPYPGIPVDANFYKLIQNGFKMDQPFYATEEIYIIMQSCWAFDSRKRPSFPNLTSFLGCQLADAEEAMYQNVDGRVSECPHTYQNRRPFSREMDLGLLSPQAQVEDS
Method in brief: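 Cell proliferation assay. IC50 is the concentration that inhibits proliferation by 50%, taken from dose–response curves. Mean ± SEM of at least three independent experiments.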

[6] = molecular target: Tyrosine-protein kinase JAK1 (Homo sapiens, UniProt P23458); test: Inhibition of JAK1 (unknown origin) in presence of Mg/ATP mixture by [gamma p33]-ATP based radiometric assay
Method in brief: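 IC50 values determined by Eurofins Discovery.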

BaF3 [7] = test: Inhibition of JAK2/STAT signaling pathway in mouse BaF3 cells harbouring JAK2 V617F mutant assessed as reduction in STAT3 phosphorylation by Western blot analysis; type: cell-based; settings: dose 10-1000 nM; method in brief: as §1
BaF3 [8] = test: Inhibition of JAK2/STAT signaling pathway in mouse BaF3 cells harbouring JAK2 V617F mutant assessed as reduction in STAT5 phosphorylation by Western blot analysis; type: cell-based; settings: dose 10-1000 nM; method in brief: as §1
[9] = Half life in Sprague-Dawley rat at 5 mg/kg, po measured upto 24 hrs by LC-MS/MS analysis; type: ADME, organism-based; settings: in vivo, po, 5 mg/kg, 24 h; method in brief: as §2
[10] = Tmax in Sprague-Dawley rat at 5 mg/kg, po measured upto 24 hrs by LC-MS/MS analysis; type: ADME, organism-based; settings: in vivo, po, 5 mg/kg, 24 h
Method in brief: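 Sprague–Dawley rats, n = 5 per group, dosed at 5 mg/kg as a solution in 2% ethanol and 1% Tween 80, pH 5.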

Chain of Non-receptor tyrosine-protein kinase TYK2 (P29597 whole entry): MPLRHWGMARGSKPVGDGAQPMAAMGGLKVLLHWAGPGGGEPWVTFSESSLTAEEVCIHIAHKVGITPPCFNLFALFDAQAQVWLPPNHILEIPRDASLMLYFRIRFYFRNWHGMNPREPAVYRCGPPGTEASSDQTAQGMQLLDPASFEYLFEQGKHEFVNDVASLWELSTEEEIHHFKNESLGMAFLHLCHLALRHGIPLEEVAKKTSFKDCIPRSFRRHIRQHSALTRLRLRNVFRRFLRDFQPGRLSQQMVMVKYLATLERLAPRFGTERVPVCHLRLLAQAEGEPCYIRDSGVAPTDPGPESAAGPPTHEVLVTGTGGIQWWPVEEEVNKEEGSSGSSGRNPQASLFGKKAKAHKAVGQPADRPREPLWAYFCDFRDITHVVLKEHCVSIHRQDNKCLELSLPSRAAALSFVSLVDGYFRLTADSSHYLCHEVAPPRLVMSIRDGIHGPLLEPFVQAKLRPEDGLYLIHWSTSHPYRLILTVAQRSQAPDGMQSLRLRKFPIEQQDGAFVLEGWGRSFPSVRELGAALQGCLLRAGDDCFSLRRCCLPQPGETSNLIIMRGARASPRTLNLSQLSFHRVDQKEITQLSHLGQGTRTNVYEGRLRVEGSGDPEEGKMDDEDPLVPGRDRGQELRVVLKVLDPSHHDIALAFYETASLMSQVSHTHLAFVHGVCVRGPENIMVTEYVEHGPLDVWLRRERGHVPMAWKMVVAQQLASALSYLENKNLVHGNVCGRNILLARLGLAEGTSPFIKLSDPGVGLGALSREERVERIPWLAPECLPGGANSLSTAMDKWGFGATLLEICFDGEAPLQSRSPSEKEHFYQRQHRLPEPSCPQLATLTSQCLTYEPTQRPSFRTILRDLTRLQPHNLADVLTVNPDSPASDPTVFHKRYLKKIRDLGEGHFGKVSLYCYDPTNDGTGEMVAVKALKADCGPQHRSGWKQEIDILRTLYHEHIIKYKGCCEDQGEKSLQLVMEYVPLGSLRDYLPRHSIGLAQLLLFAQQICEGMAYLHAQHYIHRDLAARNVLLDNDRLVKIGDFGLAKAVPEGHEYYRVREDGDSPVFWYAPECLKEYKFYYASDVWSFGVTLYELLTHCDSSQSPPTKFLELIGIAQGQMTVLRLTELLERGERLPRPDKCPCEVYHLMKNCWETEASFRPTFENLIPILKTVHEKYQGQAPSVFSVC
Chain of Tyrosine-protein kinase JAK1 (P23458 whole entry): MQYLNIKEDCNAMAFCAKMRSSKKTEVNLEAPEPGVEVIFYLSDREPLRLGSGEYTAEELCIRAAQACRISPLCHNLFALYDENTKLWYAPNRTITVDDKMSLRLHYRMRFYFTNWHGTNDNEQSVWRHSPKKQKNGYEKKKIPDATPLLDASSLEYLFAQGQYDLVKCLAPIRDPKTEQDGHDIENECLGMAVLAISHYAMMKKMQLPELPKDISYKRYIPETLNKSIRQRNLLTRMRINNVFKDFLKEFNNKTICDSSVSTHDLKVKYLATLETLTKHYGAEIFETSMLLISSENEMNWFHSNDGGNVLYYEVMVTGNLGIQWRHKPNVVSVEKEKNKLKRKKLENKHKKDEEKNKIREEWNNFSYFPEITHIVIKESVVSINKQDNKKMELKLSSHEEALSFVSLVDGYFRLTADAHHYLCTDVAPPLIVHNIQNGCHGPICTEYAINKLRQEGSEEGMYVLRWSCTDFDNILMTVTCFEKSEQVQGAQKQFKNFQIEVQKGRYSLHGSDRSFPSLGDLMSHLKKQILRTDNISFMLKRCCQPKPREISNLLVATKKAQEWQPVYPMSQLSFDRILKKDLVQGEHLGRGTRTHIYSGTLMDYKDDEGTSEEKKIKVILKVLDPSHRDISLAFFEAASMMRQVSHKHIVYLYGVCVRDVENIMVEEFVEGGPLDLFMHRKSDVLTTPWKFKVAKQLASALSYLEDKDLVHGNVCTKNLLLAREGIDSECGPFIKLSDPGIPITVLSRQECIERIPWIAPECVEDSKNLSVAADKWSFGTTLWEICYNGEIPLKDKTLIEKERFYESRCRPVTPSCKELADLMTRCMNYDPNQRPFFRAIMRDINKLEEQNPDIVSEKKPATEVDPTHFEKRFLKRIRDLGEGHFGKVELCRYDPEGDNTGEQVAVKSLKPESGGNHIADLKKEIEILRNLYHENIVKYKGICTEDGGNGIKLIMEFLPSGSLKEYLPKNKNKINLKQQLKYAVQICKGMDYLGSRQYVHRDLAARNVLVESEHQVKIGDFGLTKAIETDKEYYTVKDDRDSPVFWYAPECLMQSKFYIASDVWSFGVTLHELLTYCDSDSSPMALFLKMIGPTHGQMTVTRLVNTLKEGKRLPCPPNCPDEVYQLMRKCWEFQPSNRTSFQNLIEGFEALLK

IC50 [2]: 273 nM | Cmax [3]: 121.4 ng/mL | IC50 [4]: 206 nM | IC50 [5]: 583 nM | IC50 [6]: 193 nM | t1/2 [9]: 5.2 h | Tmax [10]: 1.4 h
Structure (SMILES): C=CS(=O)(=O)NCc1ccc(Nc2ncc(C)c(-c3cnn(C(C)C)c3)n2)cc1
inhibition (BaF3 [1]): Dose-Dependent Effect | inhibition (BaF3 [7]): Dose-Dependent Effect | inhibition (BaF3 [8]): Dose-Dependent Effect
